Laboratory results reported in ChEMBL document CHEMBL1125200, “Structure-activity relationships of estrogenic ligands: synthesis and evaluation of (17 alpha, 20E)- and (17 alpha, 20Z)-21-halo-19-norpregna-1,3,5(10),20-tetraene-3,17 beta-diols” (J Med Chem, 1991).

Experiments:
[1] = target: T1, Estrogen receptor (Rattus norvegicus) (UniProt P06211+Q62986); experiment: Relative binding affinity (RBA) for estrogen receptor of rat uterine cytosol at 25 degree C relative to Estradiol; assay type: protein assay
How it was run: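 Cytosol source is the uterus of immature female Holtzman rats (21–25 days old), kept in liquid nitrogen. Graded concentrations of unlabeled ligand compete with [³H]estradiol during an 18 h incubation at 25 °C. RBA is expressed against estradiol set at 100.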

[2] = target: T2, Estrogen receptor (Ovis aries) (UniProt P49885+Q9TU15); experiment: Relative binding affinity (RBA) for estrogen receptor in lamb uterine cytosol at OC relative to Estradiol; assay type: protein assay; settings: Uterus
How it was run: (§1)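 Competitive estrogen receptor binding in lamb uterine cytosol, with estradiol as the standard ligand (RBA = 100). Incubation was at 0–4 °C for 1–2 h.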

[3] = target: T1, Estrogen receptor (Rattus norvegicus); experiment: Relative binding affinity (RBA) for estrogen receptor of rat uterine cytosol at OC relative to Estradiol; assay type: protein assay
How it was run: (§2)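 Uterine cytosol from immature female Holtzman rats (21–25 days old), stored in liquid nitrogen. Competition assay with varying concentrations of unlabeled competitor against [³H]estradiol, incubated at 0–4 °C for 1–2 h. RBA is reported relative to estradiol (RBA = 100).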

[4] = target: T2, Estrogen receptor (Ovis aries); experiment: Relative binding affinity (RBA) for estrogen receptor of lamb uterine cytosol at OC relative to Estradiol; assay type: protein assay; how it was run: as §1
[5] = target: T1, Estrogen receptor (Rattus norvegicus); experiment: Relative binding affinity (RBA) for estrogen receptor in rat uterine cytosol at OC relative to Estradiol; settings: Uterus; how it was run: as §2

C[C@]12CC[C@@H]3c4ccc(O)cc4CC[C@H]3[C@@H]1CC[C@@]2(O)/C=C/Cl
RBA [1]: 199 | relative binding affinity (RBA) [2]: 74 | relative binding affinity (RBA) [3]: 126

C[C@]12CC[C@@H]3c4ccc(O)cc4CC[C@H]3[C@@H]1CC[C@@]2(O)/C=C\Cl
RBA [1]: 89 | relative binding affinity (RBA) [4]: 115 | relative binding affinity (RBA) [5]: 102

C[C@]12CC[C@@H]3c4ccc(O)cc4CC[C@H]3[C@@H]1CC[C@@]2(O)/C=C\I
RBA [1]: 62 | relative binding affinity (RBA) [3]: 77

C[C@]12CC[C@@H]3c4ccc(O)cc4CC[C@H]3[C@@H]1CC[C@@]2(O)/C=C/I
RBA [1]: 776 | relative binding affinity (RBA) [3]: 202

C[C@]12CC[C@@H]3c4ccc(O)cc4CC[C@H]3[C@@H]1CC[C@@]2(O)/C=C\Br
RBA [1]: 56 | relative binding affinity (RBA) [4]: 71 | relative binding affinity (RBA) [5]: 78

C[C@]12CC[C@@H]3c4ccc(O)cc4CC[C@H]3[C@@H]1CC[C@@]2(O)/C=C/Br
RBA [1]: 661 | relative binding affinity (RBA) [2]: 117 | relative binding affinity (RBA) [3]: 195
